T cruzi growth-1 = T. cruzi intracellular proliferation inhibitors, primary screen, cell-based, beta-gal Tulahuen parasites, NIH3T3 host, luminescence. AID 624255, 2012. T. cruzi beta-gal in NIH3T3, GalScreen luminescence, 90 h. 77,000 tested, 5.9% active. inhibition, % at 8.34 µM;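 active means mean inhibition above about 93%, with at least 55% of replicates each passing it, limit read from the data, passing the limit was not always enough; inconclusive means only one of those two conditions holds; inactive means neither condition holds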
KDM4C inh = inhibitors of GASC-1 (KDM4C) histone demethylase, primary screen, biochemical, single concentration HTS | GST-KDM4C 2-372, H3K9me3 peptide, LANCE TR-FRET | inhibition, % at 12.5 µM | 96,000 tested, 0.15% active | AID 720574, 2013;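 active means mean replicate inhibition above about 25%, with at least 55% of replicates also reaching it, limit read from the data, passing the limit was not always enough; inconclusive means only one of those two conditions met; inactive means neither condition met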
Target sequence (Q9H3R0 2-372 limits assumed): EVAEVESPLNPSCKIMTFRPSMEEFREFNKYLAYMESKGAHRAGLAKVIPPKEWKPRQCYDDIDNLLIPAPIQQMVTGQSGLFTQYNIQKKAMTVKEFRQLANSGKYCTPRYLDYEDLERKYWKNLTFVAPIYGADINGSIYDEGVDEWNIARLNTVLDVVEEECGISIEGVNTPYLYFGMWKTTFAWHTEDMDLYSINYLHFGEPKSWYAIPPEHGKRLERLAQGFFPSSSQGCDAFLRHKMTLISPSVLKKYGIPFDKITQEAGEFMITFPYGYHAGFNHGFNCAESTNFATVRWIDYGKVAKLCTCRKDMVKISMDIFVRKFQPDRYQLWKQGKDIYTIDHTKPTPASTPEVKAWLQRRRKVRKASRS
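Test system: N-terminal GST-fused human GASC-1 (KDM4C) fragment, residues 2-372; quantity: GASC-1 enzyme at 10 nM final in reaction; dosing: single dose; schedule: 30 min demethylation and 1 h detection at room temperature; signal: LANCE TR-FRET, excitation 340 nm, emissions 618 and 671 nm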
IDH1 mut inh = inhibitors of IDH1 R132H reductase, primary screen, biochemical, plate reader, single point; diaphorase/resazurin fluorescence, 60 min; 70,000 tested, 0.18% active; AID 624101, 2012; inhibition, % at 10 µM; Isocitrate dehydrogenase [NADP] cytoplasmic (Homo sapiens), O75874; in the data active means inhibition above about 34%; inconclusive means no clear call, values can overlap the other calls; inactive means below about 11%
Target sequence (O75874 whole entry R132H): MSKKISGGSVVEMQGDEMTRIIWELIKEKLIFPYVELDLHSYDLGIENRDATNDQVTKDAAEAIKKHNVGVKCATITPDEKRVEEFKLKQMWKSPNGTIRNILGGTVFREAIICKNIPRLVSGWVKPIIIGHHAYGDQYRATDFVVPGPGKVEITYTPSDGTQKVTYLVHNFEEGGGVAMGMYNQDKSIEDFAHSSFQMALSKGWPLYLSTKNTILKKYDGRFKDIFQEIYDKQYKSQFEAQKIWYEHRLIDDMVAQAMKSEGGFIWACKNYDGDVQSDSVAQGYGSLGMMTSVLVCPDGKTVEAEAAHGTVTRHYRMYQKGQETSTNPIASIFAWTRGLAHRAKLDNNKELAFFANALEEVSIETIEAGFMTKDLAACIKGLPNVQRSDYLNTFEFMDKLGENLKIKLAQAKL
T cruzi growth-2 = T. cruzi intracellular proliferation inhibitors, confirmation, cell-based, NIH3T3 host, beta-gal parasite, luminescence, cherry-pick. shares compounds with T cruzi growth-1. T. cruzi beta-gal in NIH3T3, GalScreen luminescence, 90 h. inhibition, % at 8.35 µM. 5,600 tested, 72% active. AID 651739, 2012;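 active means mean replicate inhibition above about 95% and at least 55% of replicates individually reaching it, limit read from the data; inconclusive means only one of the two criteria is met; inactive means neither criterion is met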
T cruzi growth-3 = inhibitors of intracellular T. cruzi replication, confirmation, NIH3T3 host cells, beta-gal parasites, cherry-pick, set 2 | T. cruzi beta-gal in NIH3T3, GalScreen luminescence, 90 h | shares compounds with T cruzi growth-1 | 5,600 tested, 21% active | inhibition, % at 2.09 µM | AID 651740, 2012;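 active means mean inhibition above about 95%, with at least 55% of replicates also reaching it, limit read from the data; inconclusive means meets just one of the two conditions; inactive means meets neither condition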
NIH3T3 tox = cytotoxicity in mouse NIH/3T3 fibroblasts, confirmation, cytotoxicity control for T. cruzi proliferation inhibitor project, cell-based, cherry-pick, single point | shares compounds with T cruzi growth-1 | cytotoxicity (signal decrease), % at 8.35 µM | 5,600 tested, 14% active | NIH/3T3 viability, CellTiter-Glo ATP luminescence, 90 h;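 active means mean signal decrease across replicates above about 35% based on untreated-well scatter, with enough replicates individually passing, limit read from the data; inconclusive means no rule stated though some were filed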
NIH3T3 tox 2 = NIH/3T3 fibroblast cytotoxicity, confirmation, cytotoxicity control, cell-based, cherry-pick, single point, set 2; shares compounds with T cruzi growth-1; NIH/3T3 viability, CellTiter-Glo ATP luminescence, 90 h; inhibition, % at 24.9 µM; 5,600 tested, 56% active; AID 651744, 2012;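 active means mean loss of cell viability signal at or above a set limit, and enough replicates individually reaching it; inconclusive means meets only the mean limit or only the replicate share; inactive means meets neither condition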
Large screens that a line does not name were inactive (follow-up assays come after a bar, where shown). Shown is part of a subset that was picked to be rich in hits.

C[C@H](CO)N1C[C@H](C)[C@H](CN(C)Cc2ccc(-c3ccccc3)cc2)Oc2ccc(NC(=O)Nc3ccc(C(F)(F)F)cc3)cc2C1=O	T cruzi growth-1 80.7 | T cruzi growth-2 98.4 | T cruzi growth-3 inactive | NIH3T3 tox inactive | NIH3T3 tox 2 105.2
C[C@@H]1CN([C@H](C)CO)S(=O)(=O)c2ccc(C#Cc3ccccc3F)cc2O[C@@H]1CN(C)C(=O)Cc1ccncc1	none (no result: T cruzi growth-1)
Cc1cccc(OCC(=O)Nc2ccc(Cl)c(-c3nc4ccccc4s3)c2)c1	none (no result: T cruzi growth-1, KDM4C inh)
COc1cccc(C#Cc2cnc3c(c2)C(=O)N([C@H](C)CO)C[C@@H](C)[C@H](CN(C)C(=O)C2CCCCC2)O3)c1	none
O=C(Cc1coc2ccc3ccccc3c12)Nc1cccnc1	none (no result: T cruzi growth-1, KDM4C inh)
CC(C)CC#Cc1ccc2c(c1)O[C@@H](CN(C)S(=O)(=O)c1cccc(F)c1)[C@H](C)CN([C@H](C)CO)S2(=O)=O	T cruzi growth-1 121.0 | T cruzi growth-2 103.1 | T cruzi growth-3 inactive | NIH3T3 tox 45.3 | NIH3T3 tox 2 106.4
CCCCn1cc(C2CC(=O)N(c3ccc(Br)cc3)C2=O)c2ccccc21 (stereo unspecified)	none (no result: T cruzi growth-1, KDM4C inh)
Cc1ccc(S(=O)(=O)Nc2ccc3c(c2)C(=O)N([C@H](C)CO)C[C@@H](C)[C@H](CN(C)S(=O)(=O)c2ccc(F)cc2)OCCCC[C@H](C)O3)cc1	none (no result: T cruzi growth-1)
COc1ccc(NC(=O)N(C)C[C@@H]2Oc3ncc(C#Cc4ccc(C(F)(F)F)cc4)cc3C(=O)N([C@H](C)CO)C[C@@H]2C)cc1	T cruzi growth-1 108 | T cruzi growth-2 101 | T cruzi growth-3 inconclusive | NIH3T3 tox inactive | NIH3T3 tox 2 104
C/C=C/c1ccc([C@@H]2[C@@H](CO)N3CCCCN(S(=O)(=O)c4ccc(F)cc4)C[C@@H]23)cc1	none (no result: IDH1 mut inh)
COc1ccc(CN(C)C[C@@H]2Oc3ccc(NC(=O)Nc4ccccc4)cc3C(=O)N([C@@H](C)CO)C[C@@H]2C)cc1	none
C[C@@H]1CCCCO[C@@H](CN(C)C(=O)C2CCCCC2)[C@H](C)CN([C@H](C)CO)C(=O)c2cc(NC(=O)Nc3ccc(F)cc3)ccc2O1	none
C[C@@H]1CN([C@H](C)CO)C(=O)c2cc(NC(=O)Nc3ccccc3)ccc2O[C@@H](C)CCCCO[C@@H]1CN(C)Cc1ccc2c(c1)OCO2	T cruzi growth-1 inconclusive | T cruzi growth-2 inactive | T cruzi growth-3 inactive | NIH3T3 tox 93.9 | NIH3T3 tox 2 103.2
O=C(CSc1ncnc2scc(-c3ccccc3)c12)c1ccccc1	none (no result: T cruzi growth-1, KDM4C inh)
CCCNC(=O)N1[C@H](C#N)[C@@H](c2ccc(-c3cccnc3)cc2)[C@@H]1CO	none (no result: IDH1 mut inh)
C[C@H]1CCCCO[C@H](CN(C)Cc2ccc3c(c2)OCO3)[C@@H](C)CN([C@@H](C)CO)C(=O)c2cc(NC(=O)Nc3ccccc3)ccc2O1	none (no result: IDH1 mut inh)
C[C@@H]1CN([C@H](C)CO)C(=O)c2cc(C#Cc3ccccc3F)cnc2O[C@H]1CN(C)C(=O)c1ccc2c(c1)OCO2	none
CC(C)(C)[S@@](=O)N1Cc2cc(C(=O)NCc3ccccc3F)nc(-c3cccc(-c4cccnc4)c3)c2[C@H]1CCO	none
CC(C)(C)/C=N/NC(=O)CCCCCCC(=O)Nc1ccccc1O	none (no result: T cruzi growth-1, KDM4C inh)
CCCC#Cc1ccc2c(c1)O[C@@H](CN(C)S(C)(=O)=O)[C@H](C)CN([C@@H](C)CO)S2(=O)=O	none
COc1cccc(CNC(=O)c2cc3c(c(-c4cccc(-c5ccc(C#N)cc5)c4)n2)[C@H](CCO)N([S@@](=O)C(C)(C)C)C3)c1	none
O[C@]12CO[C@H](c3ccc4c(c3)OCO4)[C@H]1CO[C@@H]2c1ccc2c(c1)OCO2	none (no result: T cruzi growth-1, KDM4C inh)
COc1cccc(OCC(=O)Nc2ccc(-c3nc4ccccc4o3)cc2)c1	none (no result: T cruzi growth-1, KDM4C inh)
C[C@H]1CCCCO[C@H](CN(C)C(=O)Nc2ccc(F)cc2)[C@@H](C)CN([C@@H](C)CO)C(=O)c2cc(NC(=O)Cc3ccccc3)ccc2O1	T cruzi growth-1 104.7 (no result: IDH1 mut inh) | T cruzi growth-2 108.9 | T cruzi growth-3 inactive | NIH3T3 tox inactive | NIH3T3 tox 2 inactive
COc1ccc(-c2ccc([C@H]3[C@H](CO)N4CCCCN(C(=O)c5ccc6c(c5)OCO6)C[C@@H]34)cc2)cc1	T cruzi growth-1 110.7 (no result: IDH1 mut inh) | T cruzi growth-2 100.3 | T cruzi growth-3 inactive | NIH3T3 tox inactive | NIH3T3 tox 2 90.4
C[C@@H]1CCCCO[C@@H](CN(C)S(=O)(=O)c2ccc(Cl)cc2)[C@H](C)CN([C@H](C)CO)C(=O)c2cc(NC(=O)Cc3ccccc3)ccc2O1	T cruzi growth-1 115.7 | T cruzi growth-2 105.0 | T cruzi growth-3 102.8 | NIH3T3 tox inactive | NIH3T3 tox 2 inactive
O=C(c1cccc(F)c1)N1CC[C@@H]2[C@H](CO)Nc3ccc(C#Cc4cccc(F)c4)cc3[C@@H]21	none (no result: IDH1 mut inh)
O=C(CSc1nnc(-c2ccccc2O)n1-c1ccccc1)Nc1ccc(Oc2ccccc2)cc1	none (no result: T cruzi growth-1, KDM4C inh)
C[C@@H]1CN([C@@H](C)CO)C(=O)c2cccc(NC(=O)Nc3ccc(C(F)(F)F)cc3)c2O[C@H]1CN(C)Cc1ccc(Oc2ccccc2)cc1	T cruzi growth-1 126 | T cruzi growth-2 109 | T cruzi growth-3 102 | NIH3T3 tox inactive | NIH3T3 tox 2 99
COc1ccc(C#Cc2cnc3c(c2)C(=O)N([C@H](C)CO)C[C@H](C)[C@@H](CN(C)CC2CCCC2)O3)cc1	none
C[C@H]1CN([C@@H](C)CO)S(=O)(=O)c2ccc(-c3ccncc3)cc2O[C@H]1CN(C)C(=O)c1ccc2c(c1)OCO2	T cruzi growth-1 102 | T cruzi growth-2 103 | T cruzi growth-3 inactive | NIH3T3 tox inactive | NIH3T3 tox 2 44
C[C@H](CO)N1C[C@H](C)[C@@H](CN(C)S(=O)(=O)c2ccc(F)cc2)Oc2cc(-c3cccc(F)c3)ccc2S1(=O)=O	T cruzi growth-1 118 (no result: IDH1 mut inh) | T cruzi growth-2 97 | T cruzi growth-3 104 | NIH3T3 tox 39 | NIH3T3 tox 2 42
C[C@@H]1CN([C@@H](C)CO)C(=O)c2cc(NC(=O)Nc3ccc4c(c3)OCO4)ccc2O[C@@H]1CN(C)Cc1ccncc1	none
C[C@H](CO)N1C[C@H](C)[C@H](CN(C)Cc2ccc(Cl)c(Cl)c2)Oc2ccc(NC(=O)CCCCCC(=O)Nc3ccccc3N)cc2C1=O	T cruzi growth-1 96.8 (no result: IDH1 mut inh) | T cruzi growth-2 102.8 | T cruzi growth-3 101.8 | NIH3T3 tox inactive | NIH3T3 tox 2 31.9
CCCCCCC(=O)OC1OC(CO)C(O)C2OCC(C(=O)O)COC12 (stereo unspecified)	none (no result: T cruzi growth-1, KDM4C inh)
Cc1noc(C)c1S(=O)(=O)Nc1cccc2c1O[C@H](CN(C)Cc1ccc(-c3ccccc3)cc1)[C@H](C)CN([C@H](C)CO)C2=O	T cruzi growth-1 108.1 | T cruzi growth-2 inactive | T cruzi growth-3 inactive | NIH3T3 tox inactive | NIH3T3 tox 2 inactive
